From article PMC8520054 (Asian Journal of Pharmaceutical Sciences, 2021)

Columns and labels:
[1] = system: TNF-α, IL-1β, IL-6, IL-17A in joint homogenates; experiment: Inflammatory cytokines in joint homogenates of AIA rats; format: in vivo, SD rats; conditions: ELISA, i.v. 0.75 mg/kg peptide every day for one week, n = 7
Method in brief: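 SD rats made arthritic on Day 1 by 50 µl CFA (10 mg/ml M. tuberculosis) injected s.c. into paws. Arthritic rats (n = 7/group) then dosed i.v. daily for one week with PBS, free peptide or nanoparticle formulation at 0.75 mg/kg peptide; untreated healthy rats as reference. After 14 d, joint tissues cut up and homogenised; TNF-α, IL-1β, IL-6, IL-17A quantified by ELISA; mean ± SD.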

ankle joints of AIA rats = experiment: Joint histology; format: in vivo, SD rats; conditions: i.v. 0.75 mg/kg peptide every day for one week
Method in brief: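 CFA-induced arthritic SD rats received daily i.v. PBS, free peptide or nanoparticles (0.75 mg/kg peptide) for one week; healthy rats served as controls. Rats were sacrificed after 14 d. Ankle joints were fixed in 4% paraformaldehyde for 3 d, decalcified in 15% EDTA-2Na and sectioned. Sections were stained with HE, or immunostained with IL-17A and MPO antibodies plus secondary antibodies. n = 7.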

[2] = system: Th17 (CD4+IL-17+) and Treg (CD4+Foxp3+) cells; experiment: Flow cytometry of Th17 and Treg cells in draining lymph nodes of AIA rats; format: in vivo, SD rats; conditions: Day 24, n = 7
Method in brief: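 Arthritis induced in SD rats on Day 1 by subcutaneous paw injection of 50 µl CFA (10 mg/ml Mycobacterium tuberculosis). Groups (n = 7) given i.v. PBS, free peptide or peptide-loaded nanoparticles (0.75 mg/kg peptide) daily for one week; healthy rats as normal control. On Day 24, popliteal draining lymph nodes sieved (300-mesh) to single cells; CD4+IL-17+ and CD4+Foxp3+ subsets by flow cytometry; mean ± SD.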

[3] = Biocompatibility in AIA rats: blood cell counts and body weight; format: in vivo, SD rats; conditions: compared to the normal group, n = 7
[4] = system: adjuvant-induced arthritis (AIA) rat model; experiment: In vivo therapeutic efficacy in adjuvant-induced arthritis; parameters: species or system SD rats; conditions: AIA rats, i.v. 0.75 mg/kg peptide every day for one week, n = 7, vs PBS
Method in brief: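 Adjuvant arthritis was induced in male SD rats by s.c. CFA into the paws on Day 1 and was largely established by Day 10. Groups of n = 7, plus healthy controls, received daily i.v. PBS, free peptide or nanoparticles (0.75 mg/kg peptide) for one week. Body weight, paw thickness and joint score were recorded daily. Each paw was graded 0–4 for erythema/swelling, giving a maximum of 16 per rat. Values are mean ± SD; groups were compared by Student's t-test.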

## AMVSEFLKQAWFIENEEQEYVQTVK [Ac2–26]
[1]
  expression of IL-1β in joint homogenates: unable to effectively decrease the inflammatory level
  expression of IL-6 in joint homogenates: unable to effectively decrease the inflammatory level
  expression of IL-17A in joint homogenates: unable to effectively decrease the inflammatory level
  expression of TNF-α in joint homogenates: unable to effectively decrease the inflammatory level
Ankle joints of AIA rats
  expression of IL-17A in joint tissues (immunohistochemistry): clearly visible
  expression of MPO in joint tissues (immunohistochemistry): slightly attenuate the expression of MPO
Ankle joints of AIA rats; n = 7
  pathological condition of ankle joints (HE staining): extensive inflammation infiltration, tissue damage and cartilage destruction
[2]
  proportion of Treg cells in draining lymph nodes: unable to increase the proportion of Treg
[3]
  count of platelets (PLT): no significant difference
  count of white blood cells (WBC): no significant difference
[4]
  paw thickness: limited reduction of the paw thickness
